# Experiments:
# Assay type in all cases: functional
# [1] = system: Escherichia coli; assay: Antibacterial activity against Escherichia coli ATCC 25922 assessed as bacterial growth inhibition by broth microdilution assay
# Summary of the method: (§1)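 Broth microdilution. Bacteria from glycerol stocks were grown overnight on blood agar at 37 °C, then colonies were suspended in TSB and grown to OD600 0.5. Compounds were dissolved in DMSO at 6.4 mg mL−1 (stock) and serially diluted in CAMHB (Mg2+ 12.5, Ca2+ 20 μg mL−1) in polypropylene plates. Inoculum was 10^6 CFU mL−1 final, incubated at 37 °C. MIC = lowest concentration without visible growth; values consistent across at least triplicate experiments.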
# [2] = system: Escherichia coli; assay: Antibacterial activity against Escherichia coli 1313 assessed as bacterial growth inhibition by broth microdilution assay; summary of the method: as §1
# [3] = system: Escherichia coli; assay: Antibacterial activity against multidrug-resistant Escherichia coli NCTC 13846 assessed as bacterial growth inhibition by broth microdilution assay
# Summary of the method: (§2)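 Broth microdilution MIC. Strains grown overnight on blood agar at 37 °C, colonies suspended in TSB and grown to OD600 0.5. Compounds dissolved in DMSO (6.4 mg mL−1 stock), diluted serially in CAMHB (12.5 μg mL−1 Mg2+, 20 μg mL−1 Ca2+) on polypropylene plates. Final inoculum 10^6 CFU mL−1, 37 °C under gas-permeable membrane. MIC is the lowest concentration with no visible growth, consistent across at least triplicate experiments.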
# [4] = system: Klebsiella pneumoniae; assay: Antibacterial activity against Klebsiella pneumoniae ATCC 13883 assessed as bacterial growth inhibition by broth microdilution assay; summary of the method: as §1
# [5] = system: Klebsiella pneumoniae; assay: Antibacterial activity against Klebsiella pneumoniae JS-123 assessed as bacterial growth inhibition by broth microdilution assay; summary of the method: as §1
# [6] = system: Klebsiella pneumoniae; assay: Antibacterial activity against Klebsiella pneumoniae NCTC 13443 assessed as bacterial growth inhibition by broth microdilution assay; summary of the method: as §1
# [7] = system: Acinetobacter baumannii; assay: Antibacterial activity against Acinetobacter baumannii ATCC 19606 assessed as bacterial growth inhibition by broth microdilution assay; summary of the method: as §2
# [8] = system: Acinetobacter baumannii; assay: Antibacterial activity against Acinetobacter baumannii ATCC 17978 assessed as bacterial growth inhibition by broth microdilution assay; summary of the method: as §2
# [9] = system: Acinetobacter baumannii; assay: Antibacterial activity against multidrug-resistant Acinetobacter baumannii assessed as bacterial growth inhibition by broth microdilution assay; summary of the method: as §2
# [10] = system: Acinetobacter baumannii; assay: Antibacterial activity against Acinetobacter baumannii 2018-006 assessed as bacterial growth inhibition by broth microdilution assay; summary of the method: as §2
# [11] = system: Pseudomonas aeruginosa; assay: Antibacterial activity against Pseudomonas aeruginosa ATCC 27853 assessed as bacterial growth inhibition by broth microdilution assay; summary of the method: as §1
# [12] = system: Pseudomonas aeruginosa; assay: Antibacterial activity against Pseudomonas aeruginosa NRZ 08418 assessed as bacterial growth inhibition by broth microdilution assay; summary of the method: as §1
# [13] = system: Pseudomonas aeruginosa; assay: Antibacterial activity against Pseudomonas aeruginosa NRZ 03961 assessed as bacterial growth inhibition by broth microdilution assay; summary of the method: as §1
SMILES,MIC [1] [µg/mL],MIC [2] [µg/mL],MIC [3] [µg/mL],MIC [4] [µg/mL],MIC [5] [µg/mL],MIC [6] [µg/mL],MIC [7] [µg/mL],MIC [8] [µg/mL],MIC [9] [µg/mL],MIC [10] [µg/mL],MIC [11] [µg/mL],MIC [12] [µg/mL],MIC [13] [µg/mL]
CC(C)CCSSC[C@@H](N)C(=O)N[C@H](C(=O)N[C@H](CCN)C(=O)N[C@H]1CCNC(=O)[C@H]([C@@H](C)O)NC(=O)[C@H](CCN)NC(=O)[C@H](CCN)NC(=O)[C@H](CC(C)C)NC(=O)[C@@H](Cc2ccccc2)NC(=O)[C@H](CCN)NC1=O)[C@@H](C)O,2,0.25,8,0.5,0.25,0.5,0.25,0.25,0.5,0.25,1,2,2
CC(C)C[C@@H]1NC(=O)[C@@H](Cc2ccccc2)NC(=O)[C@H](CCN)NC(=O)[C@@H](NC(=O)[C@@H](CO)NC(=O)[C@@H](NC(=O)[C@H](N)CSSCc2cccc(Cl)c2)[C@@H](C)O)CCNC(=O)[C@H]([C@@H](C)O)NC(=O)[C@H](CCN)NC(=O)[C@H](CCN)NC1=O,2,0.5,8,1,0.25,0.5,0.5,0.5,0.5,0.5,4,4,8
CC(C)C[C@@H]1NC(=O)[C@@H](Cc2ccccc2)NC(=O)[C@H](CCN)NC(=O)[C@@H](NC(=O)[C@H](CN)NC(=O)[C@@H](NC(=O)[C@H](N)CSSCCC2CCCCC2)[C@@H](C)O)CCNC(=O)[C@H]([C@@H](C)O)NC(=O)[C@H](CCN)NC(=O)[C@H](CCN)NC1=O,1,0.5,2,1,0.5,1,0.5,1,1,0.5,2,2,2
CC(C)C[C@@H]1NC(=O)[C@@H](Cc2ccccc2)NC(=O)[C@H](CCN)NC(=O)[C@@H](NC(=O)[C@@H](CCN)NC(=O)[C@@H](NC(=O)[C@H](N)CSSCCC2CCCCC2)[C@@H](C)O)CCNC(=O)[C@H]([C@@H](C)O)NC(=O)[C@H](CCN)NC(=O)[C@H](CCN)NC1=O,2,0.5,4,1,1,1,0.5,1,1,0.5,2,2,2
CC(C)C[C@@H]1NC(=O)[C@@H](Cc2ccccc2)NC(=O)[C@H](CCN)NC(=O)[C@@H](NC(=O)[C@@H](CO)NC(=O)[C@@H](NC(=O)[C@H](N)CSSCCC2CCCCC2)[C@@H](C)O)CCNC(=O)[C@H]([C@@H](C)O)NC(=O)[C@H](CCN)NC(=O)[C@H](CCN)NC1=O,2,1,8,1,1,1,0.25,1,1,0.5,4,4,4
CC(C)CCSSC[C@@H](N)C(=O)N[C@H](C(=O)NCC(=O)N[C@H]1CCNC(=O)[C@H]([C@@H](C)O)NC(=O)[C@H](CCN)NC(=O)[C@H](CCN)NC(=O)[C@H](CC(C)C)NC(=O)[C@@H](Cc2ccccc2)NC(=O)[C@H](CCN)NC1=O)[C@@H](C)O,2,0.25,16,0.5,0.5,0.5,0.5,0.5,0.5,0.5,4,4,4
CC(C)C[C@@H]1NC(=O)[C@@H](Cc2ccccc2)NC(=O)[C@H](CCN)NC(=O)[C@@H](NC(=O)CNC(=O)[C@@H](NC(=O)[C@H](N)CSSCc2cccc(Cl)c2)[C@@H](C)O)CCNC(=O)[C@H]([C@@H](C)O)NC(=O)[C@H](CCN)NC(=O)[C@H](CCN)NC1=O,2,0.25,8,1,0.5,0.5,1,1,1,1,4,4,4

# Source: ChEMBL document CHEMBL5356951, “Semisynthetic polymyxins with potent antibacterial activity and reduced kidney cell toxicity” (RSC Med Chem, 2023)
